ChEMBL document CHEMBL5360527, “Synthesis, binding affinity, and inhibitory capacity of cyclodextrin-based multivalent glycan ligands for human galectin-3” (Bioorg Med Chem, 2022)

Assays:
Galectin-3 [1] = biological target: T1, Galectin-3 (Homo sapiens, UniProt P17931); assay: Binding affinity to human galectin 3 assessed as relative affinity by surface plasma resonance analysis
How it was run: (§1)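 Recombinant human Gal-3 amine-coupled to a CM5 chip (about 1000 RU) with an ethanolamine reference channel. Analytes were serially diluted in 0.01 M HEPES pH 7.4, 0.15 M NaCl and 0.005% P20, then run at 25 °C and 30 μL/min with 120 s association and 300 s dissociation, followed by 3 M MgCl2 regeneration. EC50 was taken from the fitted binding curve.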

Galectin-3 [2] = biological target: T1, Galectin-3; assay: Binding affinity to human galectin 3 by surface plasma resonance analysis; how it was run: as §1
Galectin-3 [3] = biological target: T1, Galectin-3; assay: Inhibition of human galectin 3 binding to human A549 cells incubated for 1 hr; format: cell-based
How it was run: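 A549 cells were grown in plates, fixed, and blocked overnight at 4 °C with 3% BSA in PBS. Biotinylated Gal-3 (5 μg/ml), premixed with compound at 3–300 μM, was then added for 1 h at 4 °C. Bound Gal-3 was detected with streptavidin-HRP and TMB, stopped with 1 M HCl, and read at OD450. Percent inhibition came from a Gal-3 standard curve, and EC50 from a five-parameter asymmetric fit.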

Galectin-3 [4] = biological target: T1, Galectin-3; assay: Binding affinity to human galectin 3 assessed as relative affinity per sugar unit on cyclodextrin by surface plasma resonance analysis; how it was run: as §1

T1 sequence (P17931 whole entry): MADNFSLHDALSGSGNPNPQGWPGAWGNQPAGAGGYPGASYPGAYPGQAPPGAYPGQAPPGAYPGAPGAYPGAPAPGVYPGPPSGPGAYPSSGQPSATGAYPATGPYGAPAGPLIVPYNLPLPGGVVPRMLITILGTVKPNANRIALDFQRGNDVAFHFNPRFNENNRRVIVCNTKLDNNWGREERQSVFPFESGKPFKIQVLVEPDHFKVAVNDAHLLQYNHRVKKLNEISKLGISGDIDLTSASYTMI

| SMILES | relative binding affinity (RBA) (Galectin-3 [1]) | EC50 (Galectin-3 [2]) [µM] | EC50 (Galectin-3 [3]) [µM] | relative binding affinity (RBA) (Galectin-3 [4]) |
| --- | --- | --- | --- | --- |
| CC(=O)N[C@H]1[C@@H](OCCOCCOCCN=[N+]=[N-])O[C@H](CO)[C@H](O)[C@@H]1O | < 1.47 | – | – | – |
| CC(=O)N[C@H]1[C@@H](OCCOCCOCCn2cc(CCC(=O)NC[C@H]3O[C@@H]4O[C@H]5[C@H](O)[C@@H](O)[C@@H](O[C@H]6[C@H](O)[C@@H](O)[C@@H](O[C@H]7[C@H](O)[C@@H](O)[C@@H](O[C@H]8[C@H](O)[C@@H](O)[C@@H](O[C@H]9[C@H](O)[C@@H](O)[C@@H](O[C@H]%10[C@H](O)[C@@H](O)[C@@H](O[C@H]3[C@H](O)[C@H]4O)O[C@@H]%10CNC(=O)CCc3cn(CCOCCOCCO[C@H]4O[C@H](CO)[C@H](O)[C@H](O)[C@H]4NC(C)=O)nn3)O[C@@H]9CNC(=O)CCc3cn(CCOCCOCCO[C@H]4O[C@H](CO)[C@H](O)[C@H](O)[C@H]4NC(C)=O)nn3)O[C@@H]8CNC(=O)CCc3cn(CCOCCOCCO[C@H]4O[C@H](CO)[C@H](O)[C@H](O)[C@H]4NC(C)=O)nn3)O[C@@H]7CNC(=O)CCc3cn(CCOCCOCCO[C@H]4O[C@H](CO)[C@H](O)[C@H](O)[C@H]4NC(C)=O)nn3)O[C@@H]6CNC(=O)CCc3cn(CCOCCOCCO[C@H]4O[C@H](CO)[C@H](O)[C@H](O)[C@H]4NC(C)=O)nn3)O[C@@H]5CNC(=O)CCc3cn(CCOCCOCCO[C@H]4O[C@H](CO)[C@H](O)[C@H](O)[C@H]4NC(C)=O)nn3)nn2)O[C@H](CO)[C@H](O)[C@@H]1O | 1070 | 1.37 | 1.5 | 153 |
| O=C(CCc1cn(CCOCCOCCO[C@@H]2O[C@H](CO)[C@@H](O[C@@H]3O[C@H](CO)[C@H](O)[C@H](O)[C@H]3O)[C@H](O)[C@H]2O)nn1)NC[C@H]1O[C@@H]2O[C@H]3[C@H](O)[C@@H](O)[C@@H](O[C@H]4[C@H](O)[C@@H](O)[C@@H](O[C@H]5[C@H](O)[C@@H](O)[C@@H](O[C@H]6[C@H](O)[C@@H](O)[C@@H](O[C@H]7[C@H](O)[C@@H](O)[C@@H](O[C@H]8[C@H](O)[C@@H](O)[C@@H](O[C@H]1[C@H](O)[C@H]2O)O[C@@H]8CNC(=O)CCc1cn(CCOCCOCCO[C@@H]2O[C@H](CO)[C@@H](O[C@@H]8O[C@H](CO)[C@H](O)[C@H](O)[C@H]8O)[C@H](O)[C@H]2O)nn1)O[C@@H]7CNC(=O)CCc1cn(CCOCCOCCO[C@@H]2O[C@H](CO)[C@@H](O[C@@H]7O[C@H](CO)[C@H](O)[C@H](O)[C@H]7O)[C@H](O)[C@H]2O)nn1)O[C@@H]6CNC(=O)CCc1cn(CCOCCOCCO[C@@H]2O[C@H](CO)[C@@H](O[C@@H]6O[C@H](CO)[C@H](O)[C@H](O)[C@H]6O)[C@H](O)[C@H]2O)nn1)O[C@@H]5CNC(=O)CCc1cn(CCOCCOCCO[C@@H]2O[C@H](CO)[C@@H](O[C@@H]5O[C@H](CO)[C@H](O)[C@H](O)[C@H]5O)[C@H](O)[C@H]2O)nn1)O[C@@H]4CNC(=O)CCc1cn(CCOCCOCCO[C@@H]2O[C@H](CO)[C@@H](O[C@@H]4O[C@H](CO)[C@H](O)[C@H](O)[C@H]4O)[C@H](O)[C@H]2O)nn1)O[C@@H]3CNC(=O)CCc1cn(CCOCCOCCO[C@@H]2O[C@H](CO)[C@@H](O[C@@H]3O[C@H](CO)[C@H](O)[C@H](O)[C@H]3O)[C@H](O)[C@H]2O)nn1 | 58.1 | 25.3 | 23.5 | 8.29 |
| CC(=O)N[C@H]1[C@@H](OCCOCCOCCN=[N+]=[N-])O[C@H](CO)[C@H](O)[C@@H]1O[C@@H]1O[C@H](CO)[C@H](O)[C@H](O)[C@H]1O | < 1.47 | – | – | – |
| [N-]=[N+]=NCCOCCOCCO[C@@H]1O[C@H](CO)[C@@H](O[C@@H]2O[C@H](CO)[C@H](O)[C@H](O)[C@H]2O)[C@H](O)[C@H]1O | < 1.47 | – | – | – |
| CC(=O)N[C@H]1[C@@H](OCCOCCOCCn2cc(CCC(=O)NC[C@H]3O[C@@H]4O[C@H]5[C@H](O)[C@@H](O)[C@@H](O[C@H]6[C@H](O)[C@@H](O)[C@@H](O[C@H]7[C@H](O)[C@@H](O)[C@@H](O[C@H]8[C@H](O)[C@@H](O)[C@@H](O[C@H]9[C@H](O)[C@@H](O)[C@@H](O[C@H]%10[C@H](O)[C@@H](O)[C@@H](O[C@H]3[C@H](O)[C@H]4O)O[C@@H]%10CNC(=O)CCc3cn(CCOCCOCCO[C@H]4O[C@H](CO)[C@H](O)[C@H](O[C@@H]%10O[C@H](CO)[C@H](O)[C@H](O)[C@H]%10O)[C@H]4NC(C)=O)nn3)O[C@@H]9CNC(=O)CCc3cn(CCOCCOCCO[C@H]4O[C@H](CO)[C@H](O)[C@H](O[C@@H]9O[C@H](CO)[C@H](O)[C@H](O)[C@H]9O)[C@H]4NC(C)=O)nn3)O[C@@H]8CNC(=O)CCc3cn(CCOCCOCCO[C@H]4O[C@H](CO)[C@H](O)[C@H](O[C@@H]8O[C@H](CO)[C@H](O)[C@H](O)[C@H]8O)[C@H]4NC(C)=O)nn3)O[C@@H]7CNC(=O)CCc3cn(CCOCCOCCO[C@H]4O[C@H](CO)[C@H](O)[C@H](O[C@@H]7O[C@H](CO)[C@H](O)[C@H](O)[C@H]7O)[C@H]4NC(C)=O)nn3)O[C@@H]6CNC(=O)CCc3cn(CCOCCOCCO[C@H]4O[C@H](CO)[C@H](O)[C@H](O[C@@H]6O[C@H](CO)[C@H](O)[C@H](O)[C@H]6O)[C@H]4NC(C)=O)nn3)O[C@@H]5CNC(=O)CCc3cn(CCOCCOCCO[C@H]4O[C@H](CO)[C@H](O)[C@H](O[C@@H]5O[C@H](CO)[C@H](O)[C@H](O)[C@H]5O)[C@H]4NC(C)=O)nn3)nn2)O[C@H](CO)[C@H](O)[C@@H]1OC1O[C@H](CO)[C@H](O)[C@H](O)[C@H]1O (stereo not given in full) | 464 | 3.16 | 10.5 | 66.4 |
